Laboratory results reported in ChEMBL document CHEMBL1155942, “Synthesis and evaluation in vitro and in vivo of a 11C-labeled cyclooxygenase-2 (COX-2) inhibitor” (Bioorg Med Chem, 2008).

Columns and labels:
[1] = tested on: Blood; assay: Biodistribution in Wistar rat blood at ~20 MBq, iv after 5 mins; type: ADME, organism-based; conditions: in vivo
How it was run: (§1)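 Male Wistar rats, housed under standard conditions. Each received about 20 MBq of radiotracer iv in 0.5 mL saline with 10% ethanol. Animals were killed at 5 or 60 min post injection, and organs were excised and weighed. Activity was gamma-counted, decay-corrected and calibrated against injected-tracer aliquots, then expressed as %ID/g. Mean ± SD, four animals per time point.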

[2] = tested on: Blood; assay: Biodistribution in Wistar rat blood at ~20 MBq, iv after 60 mins; type: ADME, organism-based; conditions: in vivo, 1 h; how it was run: as §1
[3] = tested on: Brain; assay: Biodistribution in Wistar rat brain at ~20 MBq, iv after 5 mins; type: ADME, organism-based; conditions: in vivo; how it was run: as §1
[4] = tested on: Brain; assay: Biodistribution in Wistar rat brain at ~20 MBq, iv after 60 mins; type: ADME, organism-based; conditions: in vivo, 1 h; how it was run: as §1
[5] = tested on: Heart; assay: Biodistribution in Wistar rat heart at ~20 MBq, iv after 5 mins; type: ADME, organism-based; conditions: in vivo; how it was run: as §1
[6] = tested on: Heart; assay: Biodistribution in Wistar rat heart at ~20 MBq, iv after 60 mins; type: ADME, organism-based; conditions: in vivo, 1 h; how it was run: as §1
[7] = tested on: Lung; assay: Biodistribution in Wistar rat lung at ~20 MBq, iv after 5 mins; type: ADME, organism-based; conditions: in vivo; how it was run: as §1
[8] = tested on: Lung; assay: Biodistribution in Wistar rat lung at ~20 MBq, iv after 60 mins; type: ADME, organism-based; conditions: in vivo, 1 h; how it was run: as §1
[9] = tested on: Liver; assay: Biodistribution in Wistar rat liver at ~20 MBq, iv after 5 mins; type: ADME, organism-based; conditions: in vivo; how it was run: as §1
[10] = tested on: Liver; assay: Biodistribution in Wistar rat liver at ~20 MBq, iv after 60 mins; type: ADME, organism-based; conditions: in vivo, 1 h; how it was run: as §1
[11] = tested on: Spleen; assay: Biodistribution in Wistar rat spleen at ~20 MBq, iv after 5 mins; type: ADME, organism-based; conditions: in vivo; how it was run: as §1
[12] = tested on: Spleen; assay: Biodistribution in Wistar rat spleen at ~20 MBq, iv after 60 mins; type: ADME, organism-based; conditions: in vivo, 1 h; how it was run: as §1
[13] = tested on: Pancreas; assay: Biodistribution in Wistar rat pancreas at ~20 MBq, iv after 5 mins; type: ADME, organism-based; conditions: in vivo; how it was run: as §1
[14] = tested on: Pancreas; assay: Biodistribution in Wistar rat pancreas at ~20 MBq, iv after 60 mins; type: ADME, organism-based; conditions: in vivo, 1 h; how it was run: as §1
[15] = tested on: Adrenal; assay: Biodistribution in Wistar rat adrenal at ~20 MBq, iv after 5 mins; type: ADME, organism-based, Adrenal tissue; conditions: in vivo; how it was run: as §1
[16] = tested on: Adrenal; assay: Biodistribution in Wistar rat adrenal at ~20 MBq, iv after 60 mins; type: ADME, organism-based, Adrenal tissue; conditions: in vivo, 1 h; how it was run: as §1
[17] = tested on: Kidney; assay: Biodistribution in Wistar rat kidney at ~20 MBq, iv after 5 mins; type: ADME, organism-based; conditions: in vivo; how it was run: as §1
[18] = tested on: Kidney; assay: Biodistribution in Wistar rat kidney at ~20 MBq, iv after 60 mins; type: ADME, organism-based; conditions: in vivo, 1 h; how it was run: as §1
[19] = tested on: Thymus; assay: Biodistribution in Wistar rat thymus at ~20 MBq, iv after 5 mins; type: ADME, organism-based; conditions: in vivo; how it was run: as §1
[20] = tested on: Thymus; assay: Biodistribution in Wistar rat thymus at ~20 MBq, iv after 60 mins; type: ADME, organism-based; conditions: in vivo, 1 h; how it was run: as §1
[21] = tested on: Muscle tissue; assay: Biodistribution in Wistar rat muscle at ~20 MBq, iv after 5 mins; type: ADME, organism-based; conditions: in vivo; how it was run: as §1
[22] = tested on: Muscle tissue; assay: Biodistribution in Wistar rat muscle at ~20 MBq, iv after 60 mins; type: ADME, organism-based; conditions: in vivo, 1 h; how it was run: as §1
[23] = tested on: Harderian gland; assay: Biodistribution in Wistar rat harderian gland at ~20 MBq, iv after 5 mins; type: ADME, organism-based; conditions: in vivo; how it was run: as §1
[24] = tested on: Harderian gland; assay: Biodistribution in Wistar rat harderian gland at ~20 MBq, iv after 60 mins; type: ADME, organism-based; conditions: in vivo, 1 h; how it was run: as §1
[25] = Biodistribution in Wistar rat brown adipose tissue at ~20 MBq, iv after 5 mins; type: ADME, organism-based; conditions: in vivo; how it was run: as §1
[26] = Biodistribution in Wistar rat brown adipose tissue at ~20 MBq, iv after 60 mins; type: ADME, organism-based; conditions: in vivo, 1 h; how it was run: as §1
[27] = Biodistribution in Wistar rat white adipose tissue at ~20 MBq, iv after 5 mins; type: ADME, organism-based; conditions: in vivo; how it was run: as §1
[28] = Biodistribution in Wistar rat white adipose tissue at ~20 MBq, iv after 60 mins; type: ADME, organism-based; conditions: in vivo, 1 h; how it was run: as §1
[29] = tested on: Femur; assay: Biodistribution in Wistar rat femur at ~20 MBq, iv after 5 mins; type: ADME, organism-based; conditions: in vivo; how it was run: as §1
[30] = tested on: Femur; assay: Biodistribution in Wistar rat femur at ~20 MBq, iv after 60 mins; type: ADME, organism-based; conditions: in vivo, 1 h; how it was run: as §1
[31] = tested on: Testes; assay: Biodistribution in Wistar rat testes at ~20 MBq, iv after 5 mins; type: ADME, organism-based, Testis; conditions: in vivo; how it was run: as §1
[32] = tested on: Testes; assay: Biodistribution in Wistar rat testes at ~20 MBq, iv after 60 mins; type: ADME, organism-based, Testis; conditions: in vivo, 1 h; how it was run: as §1
[33] = Metabolic stability in Wistar rat plasma at 30 MBq, iv after 1 min; type: ADME, organism-based; conditions: read-out: Stability
How it was run: (§2)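 After iv radiotracer, arterial blood was drawn through a femoral artery catheter. Plasma was separated by centrifugation (3 min, 11,000g). Proteins were precipitated with ice-cold methanol (1.5 parts per part plasma) and centrifuged again. Supernatants were analysed by HPLC for the fraction of intact radiotracer over time.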

[34] = Metabolic stability in Wistar rat plasma at 30 MBq, iv after 5 mins; type: ADME, organism-based; conditions: read-out: Stability; how it was run: as §2
[35] = Metabolic stability in Wistar rat plasma at 30 MBq, iv after 10 mins; type: ADME, organism-based; conditions: read-out: Stability; how it was run: as §2
[36] = Metabolic stability in Wistar rat plasma at 30 MBq, iv after 20 mins; type: ADME, organism-based; conditions: read-out: Stability; how it was run: as §2
[37] = Metabolic stability in Wistar rat plasma at 30 MBq, iv after 30 mins; type: ADME, organism-based; conditions: read-out: Stability; how it was run: as §2
[38] = Metabolic stability in Wistar rat plasma at 30 MBq, iv after 60 mins; type: ADME, organism-based; conditions: read-out: Stability; how it was run: as §2
[39] = Metabolic stability in human HT29 cells bearing mouse plasma at 20 MBq, iv after 1 min; type: ADME, organism-based, HT-29; conditions: read-out: Stability; how it was run: as §2
[40] = Metabolic stability in human HT29 cells bearing mouse plasma at 20 MBq, iv after 5 mins; type: ADME, organism-based, HT-29; conditions: read-out: Stability; how it was run: as §2
[41] = Metabolic stability in human HT29 cells bearing mouse plasma at 20 MBq, iv after 10 mins; type: ADME, organism-based, HT-29; conditions: read-out: Stability; how it was run: as §2
[42] = Metabolic stability in human HT29 cells bearing mouse plasma at 20 MBq, iv after 20 mins; type: ADME, organism-based, HT-29; conditions: read-out: Stability; how it was run: as §2
[43] = Metabolic stability in human HT29 cells bearing mouse plasma at 20 MBq, iv after 30 mins; type: ADME, organism-based, HT-29; conditions: read-out: Stability; how it was run: as §2
[44] = Metabolic stability in human HT29 cells bearing mouse plasma at 20 MBq, iv after 60 mins; type: ADME, organism-based, HT-29; conditions: read-out: Stability; how it was run: as §2

Drug uptake [1]: 0.23 % ID/g
Drug uptake [2]: 0.18 % ID/g
Drug uptake [3]: 0.59 % ID/g
Drug uptake [4]: 0.11 % ID/g
Drug uptake [5]: 0.5 % ID/g
Drug uptake [6]: 0.16 % ID/g
Drug uptake [7]: 0.59 % ID/g
Drug uptake [8]: 0.19 % ID/g
Drug uptake [9]: 1.35 % ID/g
Drug uptake [10]: 0.76 % ID/g
Drug uptake [11]: 0.32 % ID/g
Drug uptake [12]: 0.21 % ID/g
Drug uptake [13]: 0.78 % ID/g
Drug uptake [14]: 0.52 % ID/g
Drug uptake [15]: 1.33 % ID/g
Drug uptake [16]: 0.57 % ID/g
Drug uptake [17]: 0.62 % ID/g
Drug uptake [18]: 0.26 % ID/g
Drug uptake [19]: 0.64 % ID/g
Drug uptake [20]: 0.2 % ID/g
Drug uptake [21]: 0.32 % ID/g
Drug uptake [22]: 0.11 % ID/g
Drug uptake [23]: 1.06 % ID/g
Drug uptake [24]: 0.42 % ID/g
Drug uptake [25]: 1.89 % ID/g
Drug uptake [26]: 0.67 % ID/g
Drug uptake [27]: 0.53 % ID/g
Drug uptake [28]: 0.52 % ID/g
Drug uptake [29]: 0.34 % ID/g
Drug uptake [30]: 0.19 % ID/g
Drug uptake [31]: 0.2 % ID/g
Drug uptake [32]: 0.09 % ID/g
remaining at 1 min [33]: 97%
remaining at 5 min [34]: 57%
remaining at 10 min [35]: 35%
remaining at 20 min [36]: 26%
remaining at 0.5 h [37]: 22%
remaining at 1 h [38]: 18%
remaining at 1 min [39]: 95%
remaining at 5 min [40]: 40%
remaining at 10 min [41]: 17%
remaining at 20 min [42]: 8%
remaining at 0.5 h [43]: 5%
remaining at 1 h [44]: 2%
Compound: CS(=O)(=O)c1ccc(C2=C(c3ccc(O[11CH3])cc3)CCC2)cc1
